In ChEMBL document CHEMBL4364290, “Light-controlled inhibition of BRAFV600E kinase” (Eur J Med Chem, 2019):
The source made the active and inactive calls. The rule behind the calls is not given here.

Tests used:
A-375 [1] = assay: Cytotoxicity against human A375 cells harboring BRAF V600E mutant assessed as reduction in cell viability at 10 uM incubated for 24 hrs by MTS assay; assay type: functional, cell-based
How it was run: (§1)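 A375 melanoma cells (BRAF V600E) exposed 24 h to 10 µM compound, thermally adapted or 365 nm-irradiated, versus DMSO control; viability by MTS assay.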

[2] = biological target: T1, Serine/threonine-protein kinase B-raf (Homo sapiens, UniProt P15056, V600E); assay: Inhibition of human recombinant BRAF V600E mutant using MEK1 as substrate measured after 1 hr by Western blot analysis
T1 sequence (P15056 2-766 V600E limits assumed): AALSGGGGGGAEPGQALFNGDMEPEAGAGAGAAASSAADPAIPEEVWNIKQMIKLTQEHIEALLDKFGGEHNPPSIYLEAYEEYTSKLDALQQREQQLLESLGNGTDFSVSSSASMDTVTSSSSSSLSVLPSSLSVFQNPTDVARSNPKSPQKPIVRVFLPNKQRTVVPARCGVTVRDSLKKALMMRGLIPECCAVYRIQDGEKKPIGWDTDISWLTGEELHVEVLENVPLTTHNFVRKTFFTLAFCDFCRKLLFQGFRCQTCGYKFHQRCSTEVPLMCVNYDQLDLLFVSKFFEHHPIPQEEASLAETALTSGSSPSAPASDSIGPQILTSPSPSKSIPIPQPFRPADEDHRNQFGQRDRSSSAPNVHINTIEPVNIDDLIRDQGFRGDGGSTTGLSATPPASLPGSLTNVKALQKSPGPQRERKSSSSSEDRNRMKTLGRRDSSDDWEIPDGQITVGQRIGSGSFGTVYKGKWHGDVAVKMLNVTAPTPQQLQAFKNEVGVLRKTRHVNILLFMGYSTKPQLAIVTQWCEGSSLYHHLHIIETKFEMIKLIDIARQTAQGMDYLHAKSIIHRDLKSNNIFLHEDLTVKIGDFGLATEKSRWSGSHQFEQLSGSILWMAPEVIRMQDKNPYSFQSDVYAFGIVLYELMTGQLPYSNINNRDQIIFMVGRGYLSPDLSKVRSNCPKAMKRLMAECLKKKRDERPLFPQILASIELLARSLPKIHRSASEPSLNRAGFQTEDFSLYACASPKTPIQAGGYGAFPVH

[3] = tested on: Serine/threonine-protein kinase B-raf (Homo sapiens), P15056 [V600E]; assay: Inhibition of BRAF V600E mutant in human SK-MEL-28 cells using peptide substrate by STK-Pamchip array-based method; assay type: cell-based
Chain of Serine/threonine-protein kinase B-raf (Homo sapiens), P15056 [V600E] (P15056 whole entry V600E, the tested form may be a part): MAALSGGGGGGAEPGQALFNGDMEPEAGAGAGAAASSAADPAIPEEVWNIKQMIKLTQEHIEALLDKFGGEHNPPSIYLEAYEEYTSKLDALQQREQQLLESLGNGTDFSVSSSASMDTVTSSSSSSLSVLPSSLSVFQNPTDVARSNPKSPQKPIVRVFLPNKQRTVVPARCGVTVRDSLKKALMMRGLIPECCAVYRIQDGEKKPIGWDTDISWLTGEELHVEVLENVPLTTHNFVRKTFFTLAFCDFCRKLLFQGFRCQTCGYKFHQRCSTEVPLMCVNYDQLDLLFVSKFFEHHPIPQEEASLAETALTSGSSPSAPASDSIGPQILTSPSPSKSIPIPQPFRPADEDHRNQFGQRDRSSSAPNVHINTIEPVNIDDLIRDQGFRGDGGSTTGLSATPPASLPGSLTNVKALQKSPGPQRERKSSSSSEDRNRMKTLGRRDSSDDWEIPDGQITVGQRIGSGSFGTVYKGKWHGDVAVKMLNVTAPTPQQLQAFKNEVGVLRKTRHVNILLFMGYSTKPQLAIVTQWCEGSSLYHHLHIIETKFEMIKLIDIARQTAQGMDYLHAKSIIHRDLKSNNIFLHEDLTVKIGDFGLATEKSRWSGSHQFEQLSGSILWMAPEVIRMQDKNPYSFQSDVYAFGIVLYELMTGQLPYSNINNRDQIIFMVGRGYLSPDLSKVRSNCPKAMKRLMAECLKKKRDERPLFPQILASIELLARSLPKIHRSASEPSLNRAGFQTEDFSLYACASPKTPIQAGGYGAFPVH
How it was run: (§2)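 SK-Mel-28 cell lysates treated with DMSO control or inhibitor, either dark (thermally adapted) or irradiated with 365 nm light; kinase activity profiled on PamGene STK peptide chips.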

[4] = Half life of the compound in DMSO-d6 at 2 mg/ml measured at room temperature under 365 nm light irradiation using trans-isomer form of compound by 1H-19F NMR spectroscopic analysis
How it was run: (§3)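 Cis isomer generated by 365 nm irradiation to PSS; half-life of thermal cis-to-trans relaxation followed at room temperature in DMSO, in BRAF assay buffer, or in 1:1 BRAF assay buffer/acetonitrile where solubility required.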

[5] = Half life of the compound in pH 7.5 tris HCl buffer/acetonitrile at 2 mg/ml measured at room temperature under 365 nm light irradiation using trans-isomer form of compound by 1H-19F NMR spectroscopic analysis; how it was run: as §3
[6] = Drug re-isomerization in DMSO-d6 assessed as cis isomer level at PSS at 2 mg/ml measured after 20 hrs under dark condition at room temperature using irradiated compound by 1H-NMR spectroscopic analysis
[7] = biological target: T1, Serine/threonine-protein kinase B-raf; assay: Inhibition of human recombinant N-terminal GST/His6-tagged BRAF V600E mutant (Q417 to H766 residues) expressed in Sf9 insect cells using MEK1 as substrate measured after 1 hr using light irradiated compound at 365 nm for 45 mins by Western blot analysis
[8] = Drug isomerization in DMSO-d6 irradiated at 365 nm assessed as rate of thermal relaxation measured as cis isomer level at PSS at 2 mg/ml measured after 70 hrs storage in dark at room temperature by 1H-NMR spectroscopic analysis
[9] = Drug isomerization in DMSO-d6 irradiated at 365 nm assessed as rate of thermal relaxation measured as cis isomer level at PSS at 2 mg/ml measured after 18 hrs storage in dark at room temperature by 1H-NMR spectroscopic analysis
[10] = Stability of the compound in DMSO-D6 at 2 mg/ml by 1H-19F NMR analysis; assay type: physicochemical; conditions: read-out: Stability
[11] = Drug isomerization in DMSO-d6 assessed as cis isomer level at PSS at 2 mg/ml irradiated at 365 nm light measured immediately by 1H-NMR spectroscopic analysis
[12] = Drug isomerization in DMSO-d6 irradiated at 365 nm assessed as cis isomer level at PSS at 2 mg/ml measured after 90 mins under room temperature by 1H and 19F-NMR spectroscopic analysis
[13] = Absorption property of the compound in pH 7.5 tris HCl buffer assessed as maximum absorption wavelength; assay type: physicochemical
How it was run: (§4)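 λmax of the trans isomer recorded in DMSO and in BRAF assay buffer.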

[14] = biological target: T1, Serine/threonine-protein kinase B-raf; assay: Inhibition of human recombinant N-terminal GST/His6-tagged BRAF V600E mutant (Q417 to H766 residues) expressed in Sf9 insect cells using MEK1 as substrate measured after 1 hr using preheated compound at 60 degC for 30 mins by Western blot analysis
[15] = Absorption property of the compound in DMSO assessed as maximum absorption wavelength; assay type: physicochemical; how it was run: as §4
[16] = Drug isomerization in DMSO-d6 irradiated at 365 nm assessed as cis isomer level at PSS at 2 mg/ml measured after 120 mins under room temperature by 1H and 19F-NMR spectroscopic analysis
[17] = Drug isomerization in DMSO-d6 irradiated at 365 nm assessed as cis isomer level at PSS at 2 mg/ml measured after 40 mins under room temperature by 1H and 19F-NMR spectroscopic analysis
[18] = Drug isomerization in DMSO-d6 irradiated at 365 nm assessed as cis isomer level at PSS at 2 mg/ml measured after 70 mins under room temperature by 1H and 19F-NMR spectroscopic analysis
[19] = Drug isomerization in DMSO-d6 irradiated at 365 nm assessed as cis isomer level at PSS at 2 mg/ml measured after 60 mins under room temperature by 1H and 19F-NMR spectroscopic analysis
[20] = Drug isomerization in DMSO-d6 irradiated at 365 nm assessed as cis isomer level at PSS at 2 mg/ml measured after 135 mins under room temperature by 1H and 19F-NMR spectroscopic analysis
[21] = Drug isomerization in DMSO-d6 irradiated at 365 nm assessed as cis isomer level at PSS at 2 mg/ml measured after 75 mins under room temperature by 1H and 19F-NMR spectroscopic analysis
[22] = Half life of the compound in pH 7.5 tris HCl buffer at 2 mg/ml measured at room temperature under 365 nm light irradiation using trans-isomer form of compound by 1H-19F NMR spectroscopic analysis; how it was run: as §3
[23] = Stability in bovine plasma irradiated with white light at 10 uM by LCMS analysis; assay type: ADME, cell-free, Bos taurus; conditions: cattle
[24] = Drug isomerization in bovine plasma at 10 uM measured after 20 hrs at 37 degC by LCMS analysis; assay type: ADME, cell-free, Bos taurus; conditions: cattle
[25] = Drug isomerization in DMSO-d6 irradiated at 365 nm assessed as cis isomer level at PSS at 2 mg/ml measured after 45 mins under room temperature by 1H and 19F-NMR spectroscopic analysis
[26] = Drug isomerization in bovine plasma assessed as cis-isomer formation at 10 uM irradiated with 365 nm light by LCMS analysis; assay type: ADME, cell-free, Bos taurus; conditions: cattle
A-375 [27] = assay: Dark toxicity against human A375 cells harboring BRAF V600E mutant assessed as reduction in cell viability at 10 uM incubated for 24 hrs using preheated compound at 60 degC for 60 mins by MTS assay; assay type: cell-based; conditions: a-375, 24 h, in the assay text read “30 mins” for “60 mins”; how it was run: as §1
[28] = tested on: Serine/threonine-protein kinase B-raf (Homo sapiens), P15056 [V600E]; assay: Inhibition of BRAF V600E mutant in human SK-MEL-28 using peptide as substrate using preheated compound at 60 degC for 30 mins measured under dark condition by STK-Pamchip array-based method; assay type: cell-based; how it was run: as §2
[29] = tested on: Serine/threonine-protein kinase B-raf (Homo sapiens), P15056 [V600E]; assay: Reversible inhibition of human recombinant N-terminal GST/His6-tagged BRAF V600E mutant (Q417 to H766 residues) expressed in Sf9 insect cells using MEK1 as substrate at 1 uM pre-irradiated with 365 nm light for 45 mins followed by thermal activation at 60 degC for 30 mins and subsequent light irradiation at 365 nm for 45 mins by Western blot analysis
[30] = Stability of thermally adapted compound in bovine plasma at 10 uM after 1 hr at 37 degC by LCMS analysis; assay type: ADME, cell-free, Bos taurus; conditions: cattle
[31] = Drug isomerization in DMSO-d6 irradiated at 365 nm assessed as rate of thermal relaxation measured as cis isomer level at PSS at 2 mg/ml measured after 2.5 hrs storage in dark at room temperature by 1H-NMR spectroscopic analysis
[32] = Thermal re-isomerization in bovine plasma assessed as trans-isomer formation at 10 uM measured after 1 hr at 37 degC using pre-irradiated compound at 365 nm light for 1 hr by LCMS analysis; assay type: ADME, cell-free, Bos taurus; conditions: cattle
[33] = tested on: Serine/threonine-protein kinase B-raf (Homo sapiens), P15056 [V600E]; assay: Inhibition of BRAF V600E mutant in human SK-MEL-28 using peptide as substrate using irradiated compound at 365 nm light for 45 mins by STK-Pamchip array-based method; assay type: cell-based; how it was run: as §2
[34] = Drug isomerization in DMSO-d6 irradiated at 365 nm assessed as cis isomer level at PSS at 2 mg/ml measured after 100 mins under room temperature by 1H and 19F-NMR spectroscopic analysis
[35] = Drug isomerization in DMSO-d6 irradiated at 365 nm assessed as cis isomer level at PSS at 2 mg/ml measured after 30 mins under room temperature by 1H and 19F-NMR spectroscopic analysis

Structure (SMILES) | IC50 [7] | remaining at 2 mg/ml [10] | Activity [13] | IC50 [14] | Activity [15] | T1/2 [4] | T1/2 [5] | Drug metabolism [6] | Drug metabolism [11] | also measured
COc1n[nH]c2ncc(NC(=O)c3c(F)ccc(NS(=O)(=O)c4ccccc4)c3F)cc12 | – | – | – | – | – | – | – | – | – | Activity (A-375 [1]): Active; IC50 [2]: 22 nM; inhibition [3]: Active
COc1n[nH]c2ncc(NC(=O)c3c(F)ccc(/N=N\c4ccccc4C)c3F)cc12 | 540 nM | – | – | – | – | > 70 h | > 24 h | – | – | Drug metabolism [8]: 62%
COc1ccccc1/N=N\c1ccc(F)c(C(=O)Nc2cnc3[nH]nc(OC)c3c2)c1F | 360 nM | – | – | – | – | > 24 h | > 24 h | – | – | Drug metabolism [9]: 79%
COc1n[nH]c2ncc(NC(=O)c3c(F)ccc(/N=N/c4ccccc4F)c3F)cc12 | – | > 95% | 331 nm | 320 nM | 336 nm | – | – | – | 71% | Drug metabolism [17]: 68%; Drug metabolism [18]: 71%
COc1ccccc1/N=N/c1ccc(F)c(C(=O)Nc2cnc3[nH]nc(OC)c3c2)c1F | – | > 95% | 327 nm | 300 nM | 334 nm | – | – | – | 88% | Drug metabolism [19]: 88%; Drug metabolism [12]: 88%
CCCS(=O)(=O)Nc1ccc(F)c(C(=O)c2c[nH]c3ncc(-c4ccc(Cl)cc4)cc23)c1F | – | – | – | – | – | – | – | – | – | Activity (A-375 [1]): Active
COc1n[nH]c2ncc(NC(=O)c3c(F)ccc(/N=N/c4ccccc4C)c3F)cc12 | – | > 95% | 334 nm | 1700 nM | 335 nm | – | – | – | 77% | Drug metabolism [20]: 77%; Drug metabolism [21]: 60%
COc1ccc(/N=N\c2cccc(C(=O)Nc3cnc4[nH]nc(OC)c4c3)c2)cc1 | 450 nM | – | – | – | – | > 10 h | – | 34% | – | T1/2 [22]: > 10 h
COc1n[nH]c2ncc(NC(=O)c3c(F)ccc(/N=N/c4ccccc4)c3F)cc12 | – | > 95% | 328 nm | 1680 nM | 332 nm | – | – | – | 37% | Stability [23]: Unstable; Drug metabolism [24]: Metabolite_Detected; Drug metabolism [12]: 55%; Drug metabolism [25]: 46%; Stability [26]: Unstable; Activity (A-375 [27]): Non-Toxic; inhibition [28]: Active; inhibition [29]: Active; Stability [30]: Unstable
COc1n[nH]c2ncc(NC(=O)c3c(F)ccc(/N=N\c4ccccc4F)c3F)cc12 | 660 nM | – | – | – | – | > 20 h | 5 h | 51% | – | Drug metabolism [31]: 50%
COc1ccc(/N=N/c2cccc(C(=O)Nc3cnc4[nH]nc(OC)c4c3)c2)cc1 | – | > 95% | 345 nm | 100 nM | 352 nm | – | – | – | 73% | Drug metabolism [19]: 92%; Drug metabolism [12]: 94%

Continued, in another order:

IC50 [7] | remaining at 2 mg/ml [10] | Activity [13] | IC50 [14] | Activity [15] | Structure (SMILES) | T1/2 [4] | T1/2 [5] | Drug metabolism [6] | Drug metabolism [11] | also measured
9 nM | – | – | – | – | COc1n[nH]c2ncc(NC(=O)c3c(F)ccc(/N=N\c4ccc(C)cc4)c3F)cc12 | > 20 h | > 24 h | 73% | – | –
– | > 95% | 338 nm | 2600 nM | 335 nm | COc1n[nH]c2ncc(NC(=O)c3c(F)ccc(/N=N/c4ccc(F)cc4)c3F)cc12 | – | – | – | 62% | Drug metabolism [12]: 58%; Drug metabolism [16]: 62%
470 nM | – | – | – | – | COc1ccc(/N=N\c2ccc(F)c(C(=O)Nc3cnc4[nH]nc(OC)c4c3)c2F)cc1 | > 10 h | > 24 h | 79% | – | –
8100 nM | – | – | – | – | COc1n[nH]c2ncc(NC(=O)c3c(F)ccc(/N=N\c4ccc(F)cc4)c3F)cc12 | > 20 h | > 24 h | 60% | – | –
157 nM | – | – | – | – | COc1n[nH]c2ncc(NC(=O)c3c(F)ccc(/N=N\c4ccccc4)c3F)cc12 | > 10 h | – | 36% | – | Drug metabolism [32]: Metabolite_Detected; Drug metabolism [24]: Metabolite_Detected; T1/2 [22]: 5.4 h; inhibition [33]: inactive
– | > 95% | 338 nm | 32 nM | 340 nm | COc1n[nH]c2ncc(NC(=O)c3c(F)ccc(/N=N/c4ccc(C)cc4)c3F)cc12 | – | – | – | 84% | Drug metabolism [34]: 84%; Drug metabolism [18]: 80%
– | > 95% | 341 nm | 92 nM | 357 nm | COc1ccc(/N=N/c2ccc(F)c(C(=O)Nc3cnc4[nH]nc(OC)c4c3)c2F)cc1 | – | – | – | 96% | Drug metabolism [19]: 83%; Drug metabolism [12]: 92%; Drug metabolism [35]: 60%
